Reference: ChEMBL document CHEMBL1152741, “Discovery, design, and synthesis of anti-metastatic lead phenylmethylene hydantoins inspired by marine natural products” (Bioorg Med Chem, 2009)
Calls of active or inactive are those of the source. No cut-off for these calls is given here.

Key:
[1] = Antimetastatic activity against human PC3M cells expressing CTR assessed as reduction in migration area at 200 uM after 48 hrs by spheroid disaggregation assay; assay type: functional, PC-3M
Method in brief: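 PC-3M-CT+ cells (which secrete calcitonin and carry CTR) are formed into spheroids from 5 × 10^4/mL cells in serum-free RPMI 1640. Plates are rocked 2 days at 37°C, giving spheroids of 150–300 μm. Single spheroids are placed on ECM-coated wells in serum-free medium, with t = 0 set at 1 h. They are photographed, kept 48 h at 37°C, then fixed and Diff-Quik stained. Radial migration distance is measured by micrometer after subtracting the initial diameter. Compounds are tested at 200 μM.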

PC-3M [2] = test: Antiinvasive activity in human PC3M cells expressing CTR assessed as change in core spheroid at => 100 uM after 48 hrs by spheroid disaggregation assay; assay type: functional, cell-based
[3] = Antiinvasive activity in human PC3M cells expressing CTR assessed as inhibition of calcitonin-induced cell migration after 24 hrs by spheroid disaggregation assay; assay type: functional, cell-based; conditions: PC-3M
PC-3M [4] = test: Cytotoxicity against human PC3M cells assessed as cell viability up to 50 uM by MTT assay; assay type: functional, cell-based

| EC50 [3] | Compound | Activity [1] | Activity (PC-3M [2]) | Activity (PC-3M [4]) |
| --- | --- | --- | --- | --- |
|  | O=C1NC(=O)/C(=C/c2ccccc2-c2cccs2)N1 | 50 um | inactive |  |
|  | O=C1NC(=O)/C(=C/c2ccc(-c3cccs3)cc2)N1 | 39 um | inactive |  |
| 150 µM | O=C1NC(=O)/C(=C/c2ccc(O)cc2)N1 [4-HYDROXYPHENYLMETHYLENE HYDANTOIN] |  | inactive | inactive |
|  | O=C1NC(=O)/C(=C/c2ccccc2-c2ccccc2)N1 | 56 um | inactive |  |
|  | O=C1NC(=O)/C(=C/c2cccc(-c3ccccc3)c2)N1 | 76 um | inactive |  |
|  | Cc1ccc(/C=C2\NC(=O)NC2=O)c(F)c1F | 175 um | inactive |  |
| 30 µM | CCSc1ccc(/C=C2\NC(=O)NC2=O)cc1 | 15.5 um | inactive |  |
|  | N#Cc1cccc(/C=C2\NC(=O)NC2=O)c1 | 195 um | inactive |  |
